Source: PubChem (several laboratories)
In the library only some 2% were active in any assay of this set; here they are far more common.
PvdQ acylase: P. aeruginosa PvdQ acylase inhibitors, primary screen, biochemical, fluorescence, plate reader and imaging, single point; PvdQ acylase [Pseudomonas aeruginosa LESB58]; purified PvdQ acylase; inhibition, % at 10 µM; 340,000 compounds, 0.063% hits; AID 488965, 2010; in the data active = inhibition above about 30%, passing the limit was not always enough;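 note: 0% = vehicle neutral wells and 100% = reference inhibitor wells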
IMP-1 inh: IMP-1 metallo-beta-lactamase inhibitors, primary screen, biochemical, epi-absorbance readout, Pseudomonas aeruginosa enzyme. metallo-beta-lactamase IMP-1 (Pseudomonas aeruginosa). purified IMP-1, nitrocefin hydrolysis, epi-absorbance fluorescence. inhibition, % at 5.6 µM. 290,000 compounds, 0.45% hits. AID 1556, 2009;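 active = inhibition above the mean plus 3 SD of all compounds in the same screening run, cut at about 4.5% in these data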;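 note: 0% = IMP-1 with DMSO and 100% = DMSO wells lacking enzyme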
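System: Purified recombinant IMP-1 metallo-beta-lactamase enzyme | Measured by: Fluorescence quenching readout, ex 480/em 530 nm | Replication: Singlicate | Incubation: 15 min preincubation plus 25 min reaction at 25 °C | Evaluation: Percent inhibition from optical density relative to buffer-blank wells | Benchmarks: DMSO with and without IMP-1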
MIN6 prolif: inducers of MIN6 beta-cell proliferation, primary screen, ATP luminescence, uHTS; MIN6 cells proliferation, ATPlite luminescence, 48 h; cells starved in 0.2% serum; 100% = growth in 10% serum; proliferation, % at 10 µM; 330,000 compounds, 0.29% hits;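 active = compounds whose signal lies at least 3.5 SD above the mean of all wells on their plate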;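 note: 0% = DMSO-treated cells in low-serum medium and 100% = 10% serum control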
VIM-2 inhibitor: VIM-2 metallo-beta-lactamase inhibitors, primary screen, biochemical, epi-absorbance readout, Pseudomonas aeruginosa enzyme. purified VIM-2, nitrocefin hydrolysis, epi-absorbance fluorescence. inhibition, % at 5.6 µM. 290,000 compounds, 0.89% hits. AID 1527, 2009;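 active = inhibition above the mean of all tested compounds plus 3 SD, cutoff set per screening run, cut at about 7.5% in these data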;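 note: red hydrolysis product quenches plate fluorescence so inhibitors raise well fluorescence; 0% = enzyme with DMSO and 100% = DMSO without enzyme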
HKDC1 inh: HKDC1 hexokinase inhibitors, primary screen, biochemical, fluorescence, uHTS. inhibition, % at 20 µM. recombinant HKDC1, G6PDH/diaphorase resazurin coupled fluorescence. Q2TB90. 340,000 compounds, 0.16% hits;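 active = inhibition above about 35% when tested at 20 µM, limit read from the data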;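 note: plate controls were DMSO wells with enzyme for no effect and DMSO wells lacking enzyme for full effect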
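Test system: HK5 enzyme. Quantity: 5 µg/mL HK5 final. Reagent: glucose and ATP substrates. Schedule: 90 min reaction incubation at room temperature, dark. Technique: resazurin-to-resorufin fluorescence via G6PDH and diaphorase coupling, 525/613 nm. Control set: DMSO wells with and without enzyme mix.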
ATG4B inh: ATG4B protease inhibitors, primary screen, biochemical, fluorescence, uHTS; Cysteine protease ATG4B (Homo sapiens), Q9Y4P1; ATG4B cleavage of LC3-PLA2, NBD-HPC fluorescence, 1 h; inhibition, % at 8.33 µM; 340,000 compounds, 0.51% hits; in the data active = inhibition above about 40%
Target sequence (Q9Y4P1 whole entry, looked up): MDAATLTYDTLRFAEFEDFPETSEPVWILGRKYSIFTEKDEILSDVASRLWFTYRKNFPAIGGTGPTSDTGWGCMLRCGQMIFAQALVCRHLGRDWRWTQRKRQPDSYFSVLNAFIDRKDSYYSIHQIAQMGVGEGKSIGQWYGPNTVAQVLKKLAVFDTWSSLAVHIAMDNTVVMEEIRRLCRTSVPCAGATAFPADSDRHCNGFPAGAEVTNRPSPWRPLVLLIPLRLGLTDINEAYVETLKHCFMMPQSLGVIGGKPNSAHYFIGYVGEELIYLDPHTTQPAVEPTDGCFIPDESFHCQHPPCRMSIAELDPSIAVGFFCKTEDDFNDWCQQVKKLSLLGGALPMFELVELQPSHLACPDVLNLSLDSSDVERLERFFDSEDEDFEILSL
The depositor's hits bear a star; nt = no result shown.

SMILES	PvdQ acylase	IMP-1 inh	MIN6 prolif	VIM-2 inhibitor	HKDC1 inh	ATG4B inh
CCOC(=O)c1c(C)oc2c1cc(NS(=O)(=O)c1ccc(C(=O)O)cc1)c1ccccc12	-14	9.7*	-3	0	22	1
Cc1ccc(Cn2nnc3c(=O)[nH]c(C4CCN(S(=O)(=O)c5ccc(F)cc5)CC4)nc32)cc1	-8	18*	-6	-3	4	-12
C=CCn1c(-c2ccccc2)n[nH]c1=S	-21	-2	-1	3	0	-5
COc1ccc(CNC(=O)c2c(O)c3cccc4c3n(c2=O)CCC4)cc1	-5	-1	nt	0	-4	-1
CCC(C)(C)NC(=O)C(c1ccccc1)N(Cc1cccs1)C(=O)Cn1nnc2ccccc21 (stereo not drawn)	-13	-1	-5	0	0	-5
CC(C)c1nc(SCC(=O)Nc2ccc(N(C)C)cc2)c2ccccc2n1	-5	5.2*	-2	-4	-5	-6
Cc1ccc2ncccc2c1	2	nt	-4	nt	-10	6
COc1cc(C(=O)NCC(=O)OCCN2C(=O)c3ccccc3C2=O)cc(OC)c1OC	-3	-4	0	-1	-7	-5
Cc1cc(NC(=O)Nc2ccc(F)c(Cl)c2)no1	44*	-1	1	-3	-2	-5
COc1ccccc1CNC(=O)CN1CCN(S(=O)(=O)c2cccs2)CC1	-6	-3	-2	-2	-4	-9
COc1ccc(C2=Nn3c(nnc3-c3ccco3)SC2)cc1	8	-3	5	9.8*	7	-5
Clc1ccccc1Cc1noc(CN2CCCCC2CCc2ccccn2)n1 (stereo not drawn)	-8	-4	-3	-1	-6	11
COc1ccccc1/C=C/C=c1\sc2nc(=O)c(Cc3ccccc3)nn2c1=O	5	7.9*	-2	1	13	5
CCc1ccc(Nc2n[n+](-c3ccccc3)c(-c3ccc(N(CC)CC)cc3)s2)cc1	-27	7.9*	-8	3	6	25
COC(=O)c1ccc(-c2nc3ccccc3[nH]2)cc1	40*	-2	-2	-6	10	-4
CC1CCCN(CCCOc2ccccc2-c2ccccc2)C1 (stereo not drawn)	-9	-2	nt	-3	-5	-4
CC(C)(c1ccccc1)c1ccc(OCCCN2CCNCC2)cc1	-10	-2	-6	2	-6	6
CCc1ccc(Nc2n[n+](-c3ccccc3)c(-c3ccc(OCc4ccccc4)cc3)s2)cc1	-7	-2	-8	-3	1	1
O=C(/C=C/c1ccc(Br)o1)OCc1nc2ccsc2c(=O)[nH]1	-6	nt	3	nt	58*	15
Cc1cc(NC(=O)c2cc(F)c(F)cc2Cl)no1	92*	-1	0	0	-7	4
CCN1C(=O)c2ccc(C(=O)Nc3c(C)cc(C)cc3C)cc2C1=O	-14	-1	-1	-1	-4	3
Nn1c(SCc2ccc([N+](=O)[O-])cc2)nc2ccccc2c1=O	-2	7.6*	-5	-2	-3	8
Cc1ccc2c(C)c(C(=O)N(Cc3ccc(F)cc3)C3CCS(=O)(=O)C3)oc2c1 (stereo not drawn)	-2	0	-2	1	0	-5
O=C(Cc1c(F)cccc1Cl)N1CCN(S(=O)(=O)c2cccc(F)c2)CC1	-7	nt	-2	nt	-2	4
c1cnc2ccc(-c3ccc4ncccc4c3)cc2c1	47*	-4	-4	2	-1	-11
SMILES	PvdQ acylase	IMP-1 inh	MIN6 prolif	VIM-2 inhibitor	HKDC1 inh	ATG4B inh
C=CCCC(=O)Nc1nc(C)c(-c2csc(Nc3cccc(OC)c3)n2)s1	-6	3	-6	-1	-3	-2
COc1ccc2c(Cl)c(C(=O)NN3CCN(C)CC3)sc2c1	-4	-1	-2	8.5*	3	-1
CC1CC(C)CN(C(=O)c2ccc3c(=O)n(Cc4ccc5c(c4)OCO5)c(=S)[nH]c3c2)C1 (stereo not drawn)	-15	-2	-6	-2	3	101*
COc1ccc(CCNC(=O)Cn2ccc3c(OC)cccc3c2=O)cc1OC	-16	-2	-2	-2	-6	-14
O=C(CCc1ccccc1)Nc1cc(C(=O)O)cc(C(=O)O)c1	-10	-3	-1	-4	-10	5
Cn1cccc1C(C#N)c1cccc(F)c1C#N (stereo not drawn)	60*	-2	-5	-2	-7	-5
CCC1(c2ccccc2)NC(=O)N(CC(=O)Nc2ccc(N3CCCC3)cc2C)C1=O (stereo not drawn)	2	nt	0	nt	-1	-3
Cc1cc(NC(=O)COc2ccc(F)c(Cl)c2)no1	2	-1	4	0	-7	-2
Cc1cc(-c2ccc(N=Nc3c(S(=O)(=O)O)cc4cc(S(=O)(=O)O)cc(N)c4c3O)c(C)c2)ccc1N=Nc1c(S(=O)(=O)O)cc2cc(S(=O)(=O)O)cc(N)c2c1O	nt	nt	-7	nt	nt	nt
CC1(C)C(C#N)=C(N)Oc2c1c(=O)oc1ccccc21	-2	4.9*	4	1	1	-7
CSc1sc(-c2ccnc(SCC(=O)C(C)(C)C)n2)c2c1C(=O)CC(C)(C)C2	-3	14*	-2	4	-1	-1
COc1ccc(Cl)cc1NC(=O)CN(C)C(=O)/C=C/c1ccco1	-7	nt	-4	nt	-3	-8
COC(=O)c1ccc(CSc2ccc3nnc(-c4cccc(F)c4)n3n2)o1	-3	-3	3	8.4*	2	-2
COc1ccccc1Nc1nc(-c2sc(NC(=O)C(C)(C)C)nc2C)cs1	1	-3	-6	-2	-1	-30
O=C(COC(=O)c1ccccc1SCC(=O)NC1CCS(=O)(=O)C1)NC1CCS(=O)(=O)C1 (stereo not drawn)	-7	-3	-3	0	-13	2
Brc1cc2c(cc1/C=N/Nc1nc3ccccc3s1)OCO2	-15	-1	-2	-2	-4	-6
O=C(c1nn2c(C(F)(F)F)cc(-c3ccccc3)nc2c1Cl)N1CCN2CCCC2C1 (stereo not drawn)	-15	-1	-4	9.1*	3	-8
O=C(C1CCN(S(=O)(=O)c2ccc(F)cc2)CC1)N1CCCC(C(F)(F)F)C1 (stereo not drawn)	-10	nt	2	nt	-4	-9
CSc1ccc2nnc(-c3cccc(F)c3)n2n1	0	0	7	10.0*	-5	-7
Cc1ccc(S(=O)(=O)N2CCN(C(=O)CC3CCCC3)CC2)cc1	-2	4.5*	-1	3	-12	-1
CCOC(=O)CC(C#N)c1cn(C)c2ccccc12 (stereo not drawn)	38*	0	-2	-1	-5	1
